Screens from PubChem.
This is a sample that favours compounds with a hit; in the whole collection about 1.5% have one here.
STAT1 inh: inhibitors of IFN-gamma induced STAT1 signaling; 200,000 tested, 0.35% active; inhibition, % at 5.5 µM; NIH 3T3 STAT1-luciferase reporter, luminescence; AID 920;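 active = inhibition above a set limit, the mean inhibition across all tested compounds plus 3 SD, cut at about 34% in these data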;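 note: 0% = IFN-gamma with DMSO and 100% = IFN-gamma with 300 µM nifuroxazide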
STAT3 inh: STAT3 signaling inhibition; U3A cells, IL-6 STAT3-luciferase reporter, luminescence; host cell line lacks STAT1; 190,000 tested, 0.89% active; inhibition, % at 5.5 µM;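 active = inhibition above the mean inhibition across all screened compounds plus 3 SD, cut at about 44% in these data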;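 note: 0% = DMSO only wells and 100% = 100 µM nifuroxazide control wells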
TAG inh: reduces triacylglycerol accumulation in H9c2 cells. Nile Red lipid (TAG) fluorescence; cells loaded with 200 µM oleic acid. inhibition, % at 12.5 µM. 230,000 tested, 0.66% active. AID 651582;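 active = pattern-corrected inhibition of lipid staining of at least 50% with the nuclear-stain viability signal not falling by more than 50%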;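 note: 0% = DMSO wells and 100% = triacsin C control wells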
Hep lipid drop: modulators of hepatic lipid droplet formation; 240,000 tested, 0.4% active; AML12 mouse hepatocytes, oleate lipid droplets, BODIPY imaging; inhibition, % at 6.5 µM;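 active = lipid droplet intensity inhibited by at least 50%, with more than 500 cells counted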
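Assay system: AML12 hepatocytes (mouse); Probe or stimulus: oleic acid at 100 µM to induce lipid droplet formation; Dosing: compound at 6.5 µM only; Schedule: compound with oleate, overnight; Detection: fluorescence imaging, 20x objective, two fields per well; Measure: % inhibition of lipid droplet signal.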
PPC-1+TRAIL kill: kills PPC-1 cancer cells in the presence of TRAIL; cell killing (% activity), % at 4 µM or 5 µM; PPC-1 cells + TRAIL, ATPLite viability luminescence; 220,000 tested, 0.41% active;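 active = cell killing above 50% in the first pass at 4 µM, then a duplicate retest at 5 µM averaging 50% or more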;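 note: plate controls were cells with TRAIL plus DMSO for no effect and medium-only wells lacking cells for full effect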
Platelet DG rel: modulates dense granule release in human platelets; human platelet-rich plasma, SFLLRN dense granule ATP release, luminescence; inhibition, %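 (compounds screened at 7.5 µM in platelet-rich plasma)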; 300,000 tested, 0.22% active;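 active = mean replicate score, as percent of positive control, at or above 50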
TAG conf: confirmation of triacylglycerol accumulation inhibitors; 990 tested, 71% active; H9c2 lipid accumulation, Nile Red fluorescence; cells loaded with 200 µM oleic acid; AID 651629; shares compounds with TAG inh; inhibition, % at 12.5 µM;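 active = mean inhibition across replicates of 40% or more; inactive = mean inhibition below 40%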;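 note: plate controls were DMSO only wells for no effect and Triacsin C treated wells for full effect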
* hit, by the source's call.

For Cc1nc2sc(-c3ccccc3)cc2c(=O)n1-n1cccc1 the results were STAT1 inh -49.2, STAT3 inh 5.3, PPC-1+TRAIL kill 9.4 and Platelet DG rel -4.2.
Screening COc1ccc(-c2noc(CCC(=O)Nc3cccc(C(=O)NC4CC4)c3)n2)cc1OC returned TAG inh -5.7.
For Cc1ccc(C(=O)Nc2cccc(C(F)(F)F)c2)cc1NC(=O)c1c[nH]c2cc(C(F)(F)F)ccc2c1=O the results were TAG inh 6.9.
O=C(Cc1n[nH]c(=O)c2ccccc12)OCC(=O)c1ccc2c(c1)OCCO2 was read as STAT1 inh -11.9, STAT3 inh 4.6, TAG inh 80.9*, PPC-1+TRAIL kill 18.8, Platelet DG rel 1.9 and TAG conf 56.1*.
Screening COc1ccc(S(=O)(=O)N2C[C@H]3CON(C)[C@H]3C[C@H]2c2ccc(-c3cc4ccccc4o3)cc2)cc1 returned TAG inh -4.0.
COc1ccc2[nH]c3c(c2c1)CCN1C(=O)C(CC(=O)NCc2cccc(C(F)(F)F)c2)C[C@H](C(=O)N2CCCCC2)[C@@]31CCc1ccccc1 (stereo partly specified) was read as TAG inh 102.3* and TAG conf 90.0*.
For C=CC[C@@H](CC(=O)N(CCO)Cc1ccccc1)C(=O)N[C@@H](COC(=O)[C@@H](CC=C)Cc1ccc(F)cc1)Cc1ccccc1 the results were TAG inh 74.8* and TAG conf 62.5*.
CCC(CC)NCc1ccc2c(c1)c1ccccc1n2CC was read as STAT1 inh -5.7, STAT3 inh 0.4, TAG inh 52.0*, Hep lipid drop 1.4, PPC-1+TRAIL kill 22.2, Platelet DG rel 1.2 and TAG conf 37.3.
`Cc1cc(NC(=O)c2ccccc2F)n(-c2nc3ccccc3[nH]2)n1` gave STAT1 inh -9.1, STAT3 inh 20.7, TAG inh 64.1*, PPC-1+TRAIL kill 3.7, Platelet DG rel 4.0 and TAG conf 57.0*.
`CCCOc1ccc(F)cc1-c1cc(C(=O)NCc2cc(OC)cc(OC)c2)[nH]n1` gave TAG inh 53.7* and TAG conf 50.2*.
Screening CCN(c1ccccc1)S(=O)(=O)c1ccc(Cl)c(NC(=O)CSc2nc(N)cc(=O)[nH]2)c1 returned TAG inh 9.5.
For COc1ccc(-c2sc3ccc(N4CCOCC4)cc3c2C#CC(C)(C)O)cc1 the results were TAG inh 63.7* and TAG conf 52.9*.
`CCOC(=O)c1cnn(-c2nc(-c3ccccc3)nc3c2COC(C)(C)C3)c1N` gave STAT1 inh 6.2, STAT3 inh 9.4, TAG inh 53.7*, PPC-1+TRAIL kill 21.9, Platelet DG rel -4.0 and TAG conf 20.2.
CCOC(=O)c1c(CSC(=N)N)n(-c2ccccc2)c2cc(Br)c(OC(C)=O)cc12 was read as TAG inh 61.9*, Hep lipid drop 36.8, PPC-1+TRAIL kill 7.5, Platelet DG rel -3.9 and TAG conf 67.6*.
COc1cccc2cc(-c3cn4ccc(C)cc4n3)c(=O)oc12 was read as STAT1 inh -75.6, STAT3 inh 20.0 and Platelet DG rel -5.0.
Screening O=C(Cn1c(=O)n(CC2CCCO2)c(=O)c2ccccc21)c1ccc(Cl)c(Cl)c1 (stereo unspecified) returned STAT1 inh -0.9, STAT3 inh 7.3, TAG inh 6.5, Hep lipid drop 5.5, PPC-1+TRAIL kill 9.4 and Platelet DG rel 2.2.
For CCCCN1C=C(C(=O)OC)C(c2ccccc2C(F)(F)F)C(C(=O)OC)=C1 the results were STAT1 inh 4.6, STAT3 inh -1.2, TAG inh 54.2*, Hep lipid drop 44.4, PPC-1+TRAIL kill 9.8, Platelet DG rel 1.5 and TAG conf 31.1.
For CCC(=O)Nc1c(-c2ccc(OC)cc2)c(=O)c2ccccc2n1C the results were STAT1 inh 4.6, STAT3 inh -11.1, TAG inh 61.0*, Hep lipid drop 1.6, PPC-1+TRAIL kill -1.5, Platelet DG rel -2.7 and TAG conf 3.5.
Screening CC(C)(C)c1csc(NNC(=O)c2ccc(Br)cc2)n1 returned STAT1 inh -31.9, STAT3 inh 12.3, TAG inh 54.6*, Hep lipid drop 4.8, PPC-1+TRAIL kill 5.1, Platelet DG rel 8.3 and TAG conf 11.7.
COc1ccc(NC2=NC(=S)N(c3ccc(C)cc3)C23CCCCC3)cc1 was read as STAT1 inh 0.6, STAT3 inh 8.7, TAG inh 56.8*, PPC-1+TRAIL kill 17.9, Platelet DG rel -2.6 and TAG conf 29.9.
`CC(C)C[C@H]1C(=O)N2CCC[C@H]2[C@]2(O)O[C@](NC(=O)C3C=C4c5cccc6[nH]c(Br)c(c56)C[C@H]4N(C)C3)(C(C)C)C(=O)N12` (stereo partly specified) gave TAG inh 55.8*, Platelet DG rel 0.8 and TAG conf 92.2*.
For CCN(CC)c1ccc(N=C2C=CC(=O)C=C2NC(C)=O)cc1 the results were TAG inh 13.9.
For CN(C)c1cc(O)c(C(=S)Nc2ccccc2)c(N(C)C)c1 the results were STAT1 inh -7.5, STAT3 inh -47.8, TAG inh -74.2, PPC-1+TRAIL kill 7.5 and Platelet DG rel 2.9.
COc1ccc(Nc2oc(-c3ccc(Cl)cc3)nc2C#N)cc1 was read as STAT1 inh -80.7, STAT3 inh -5.9, TAG inh 54.4*, PPC-1+TRAIL kill 0.9, Platelet DG rel 6.6 and TAG conf 52.1*.
For O=C1NC(Cc2ccccc2)c2nc3ccc(Cl)cc3c(=O)n2-c2cc3ccccc3cc21 (stereo unspecified) the results were TAG inh 22.0.
Cc1cccc(Cl)c1NC(=O)N1CCCN(c2nc3ccc(Cl)cc3s2)CC1 was read as TAG inh 0.4, Hep lipid drop -1.4, PPC-1+TRAIL kill 21.7 and Platelet DG rel -4.4.
COc1ccc(CNC(=O)N2CCN(C(=O)c3ccccc3)CC2)cc1 was read as TAG inh -14.4.
For O=C(Nc1cccc(Cl)c1)c1nc[nH]c1C(=O)NCc1ccccc1 the results were TAG inh -48.7.
CN1CCN(c2ccc([N+](=O)[O-])cc2C(=O)c2ccc(Cl)cc2)CC1 was read as STAT1 inh -0.6, STAT3 inh 13.1, TAG inh 53.8*, Hep lipid drop -5.7, PPC-1+TRAIL kill 6.7, Platelet DG rel -10.1 and TAG conf 49.5*.
`C/C(=N\Nc1cc(N2CCOCC2)nc(C)n1)c1ccc(F)cc1` gave TAG inh 52.2*, Hep lipid drop -0.3, Platelet DG rel 1.7 and TAG conf 38.5.
For CC1(C)N=C(N)N=C(N)N1c1ccc(OCC(=O)N2CCOCC2)c(Cl)c1 the results were TAG inh 12.9.
